Experimental data from ChEMBL document CHEMBL1129609, “Synthesis and antiviral activity evaluation of some new aminoadamantane derivatives. 2” (1996).
In brackets after ≈: the same amount, converted by molar mass.

What was measured:
Semliki Forest virus = experiment: Antiviral activity against Semliki forest virus infected Vero cell lines.; assay type: functional
How it was run: (§1)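 Vero (African green monkey kidney), HeLa (human epithelial) or HEL (human embryonic lung) cell monolayers infected with the virus. Readout is the minimum inhibitory concentration that reduces virus-induced cytopathicity by 50%. Values are averages of at least two separate experiments.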

HEF [1] = experiment: Effects on cell morphology of HEF cell lines.; assay type: functional; details: Homo sapiens
How it was run: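 Human embryonic skin-muscle fibroblasts were examined under the microscope for changes in normal cell morphology. The value is the minimum concentration causing a microscopically detectable alteration, averaged from at least two separate experiments.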

[2] = tested on: Vesicular stomatitis virus; experiment: Antiviral activity against vesicular stomatitis virus infected HEF cell lines.; assay type: functional
How it was run: (§2)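 Human embryonic fibroblasts, from embryonic lung or embryonic skin-muscle, infected with the virus. Endpoint is the minimum inhibitory concentration that reduces virus-induced cytopathicity by 50%. Values are averages of at least two separate experiments.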

[3] = tested on: Human immunodeficiency virus 2; experiment: Antiviral activity against HIV-2 virus infected CEM cell lines.; assay type: functional, CCRF-CEM
Human alphaherpesvirus 1 [4] = experiment: Antiviral activity against TK-HSV-1 virus infected HEF cell lines.; assay type: functional; how it was run: as §2
MDCK [5] = experiment: Antiviral activity tested against influenza A,H1N1 virus infected MDCK cell lines.; assay type: functional; details: Canis lupus familiaris
MDCK [6] = experiment: Antiviral activity of compound was tested against morphology virus infected MDCK cell lines.; assay type: functional; details: Canis lupus familiaris
Human betaherpesvirus 5 = experiment: Antiviral activity against HCMV virus infected HEL cell lines.; assay type: functional; how it was run: as §1
Sindbis virus = experiment: Antiviral activity against sindbis virus infected Vero cell lines.; assay type: functional; how it was run: as §1
Human alphaherpesvirus 2 = experiment: Antiviral activity against HSV-2 virus infected HEF cell lines.; assay type: functional; how it was run: as §2
Vaccinia virus = experiment: Antiviral activity against vaccinia virus infected HEF cell lines.; assay type: functional; details: Orthopoxvirus vaccinia; how it was run: as §2
HeLa [7] = experiment: Effects on cell morphology of HeLa cell lines.; assay type: functional; details: Homo sapiens
How it was run: (§3)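 HeLa (human epithelial) or Vero (African green monkey kidney) cells were examined under the microscope for changes in normal morphology. The value is the minimum concentration causing a detectable alteration, averaged from at least two separate experiments.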

[8] = tested on: Mammalian orthoreovirus 1; experiment: Antiviral activity against Reo 1 virus infected vero cell lines.; assay type: functional; how it was run: as §1
Human respirovirus 3 = experiment: Antiviral activity against parainfluenza 3 virus infected Vero cell lines.; assay type: functional; how it was run: as §1
[9] = tested on: Vesicular stomatitis virus; experiment: Antiviral activity against vesicular stomatitis virus infected HeLa cell lines.; assay type: functional; how it was run: as §1
CCRF-CEM [10] = experiment: Cytotoxicity against CEM cell lines.; assay type: functional; details: Homo sapiens
Coxsackievirus B4 [11] = experiment: Antiviral activity against Coxsackie B4 virus infected vero cell lines.; assay type: functional; details: Enterovirus B; how it was run: as §1
Influenza B virus = experiment: Antiviral activity against influenza B virus infected MDCK cell lines.; assay type: functional
HEL [12] = experiment: Inhibition of HEL cell proliferation.; assay type: functional; details: Homo sapiens
How it was run: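 Human embryonic lung fibroblasts were used for the proliferation assay. The value is the concentration that reduces cell proliferation by 50%, averaged from at least two separate experiments.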

Vero [13] = experiment: Effects on cell morphology of Vero cell lines.; assay type: functional; details: Chlorocebus sabaeus; how it was run: as §3
[14] = tested on: Human immunodeficiency virus 1; experiment: Antiviral activity against HIV-1 virus infected CEM cell lines.; assay type: functional, CCRF-CEM
Coxsackievirus B4 [15] = experiment: Antiviral activity against Coxsackie B4 virus infected HeLa cell lines.; assay type: functional; details: Enterovirus B; how it was run: as §1
Human alphaherpesvirus 3 [16] = experiment: Antiviral activity against TK+VZV virus infected HEL cell lines.; assay type: functional; how it was run: as §1
[17] = Antiviral activity against influenza A,H2N2 virus infected MDCK cell lines.; assay type: functional
Enterovirus C = experiment: Antiviral activity against polio 1 virus infected HeLa cell lines.; assay type: functional; how it was run: as §1
Human alphaherpesvirus 3 [18] = experiment: Antiviral activity against TK-VZV virus infected HEL cell lines.; assay type: functional; how it was run: as §1
[19] = Antiviral activity against influenza A,H3N2 virus infected MDCK cell lines.; assay type: functional
Human alphaherpesvirus 1 [20] = experiment: Antiviral activity against HSV-1 virus infected HEF cell lines.; assay type: functional; how it was run: as §2
MDCK [21] = experiment: Antiviral activity of compound was tested against morphology virus infec+ted MDCK cell lines.; assay type: functional; details: Canis lupus familiaris
HeLa [22] = experiment: Antiviral activity of compound was tested against morphology virus infected HeLa cell lines.; assay type: functional; details: Homo sapiens
MDCK [23] = experiment: Antiviral activity of compound was tested against influenza A,H3N2 virus infected MDCK cell lines.; assay type: functional; details: Canis lupus familiaris
CCRF-CEM [24] = experiment: Antiviral activity of compound were tested against HIV-2 virus infected CEM cell lines.; assay type: functional; details: Homo sapiens
HEF [25] = experiment: Antiviral activity of compound was tested against HSV-2 virus infected HEF cell lines.; assay type: functional; details: Homo sapiens; how it was run: as §2
HEL [26] = experiment: Antiviral activity of compound was tested against HCMV virus infected HEL cell lines.; assay type: functional; details: Homo sapiens; how it was run: as §1
CCRF-CEM [27] = experiment: Antiviral activity of compound was tested against viability virus infected CEM cell lines.; assay type: functional; details: Homo sapiens
HEF [28] = experiment: Antiviral activity of compound was tested against morphology virus infected HEF cell lines.; assay type: functional; details: Homo sapiens
Vero [29] = experiment: Antiviral activity of compound was tested against Coxsackie B4 virus infected vero cell lines.; assay type: functional; details: Chlorocebus sabaeus; how it was run: as §1
Vero [30] = experiment: Antiviral activity of compound were tested against semliki forest virus infected vero cell lines.; assay type: functional; details: Chlorocebus sabaeus; how it was run: as §1
Vero [31] = experiment: Antiviral activity of compound was tested against reo1 virus infected vero cell lines.; assay type: functional; details: Chlorocebus sabaeus; how it was run: as §1
HEL [32] = experiment: Antiviral activity of compound was tested against proliferation virus infected HEL cell lines.; assay type: functional; details: Homo sapiens
Vero [33] = experiment: Antiviral activity of compound was tested against sindbis virus infected vero cell lines.; assay type: functional; details: Chlorocebus sabaeus; how it was run: as §1
CCRF-CEM [34] = experiment: Antiviral activity of compound was tested against HIV-1 virus infected CEM cell lines.; assay type: functional; details: Homo sapiens
MDCK [35] = experiment: Antiviral activity of compound was tested against influenza […] virus infected MDCK cell lines; assay type: functional; details: Canis lupus familiaris
HEL [36] = experiment: Antiviral activity of compound was tested against TK-VZV virus infected HEL cell lines.; assay type: functional; details: Homo sapiens; how it was run: as §1
Vero [37] = experiment: Antiviral activity of compound was tested against morphology virus infected Vero cell lines.; assay type: functional; details: Chlorocebus sabaeus
HEF [38] = experiment: Antiviral activity of compound was tested against TK-HSV-1 virus infected HEF cell lines.; assay type: functional; details: Homo sapiens; how it was run: as §2
HeLa [39] = experiment: Antiviral activity of compound was tested against polio-1 virus infected HeLa cell lines.; assay type: functional; details: Homo sapiens; how it was run: as §1
HEF [40] = experiment: Antiviral activity of compound was tested against vaccinia virus infected HEF cell lines.; assay type: functional; details: Homo sapiens; how it was run: as §2
Vero [41] = experiment: Antiviral activity of compound was tested against parainfluenza 3,[…] virus infected Vero cell lines.; assay type: functional; details: Chlorocebus sabaeus; how it was run: as §1
HEL [42] = experiment: Antiviral activity of compound was tested against TK+VZV virus infected HEL cell lines.; assay type: functional; details: Homo sapiens; how it was run: as §1
HeLa [43] = experiment: Antiviral activity of compound was tested against Coxsackie B4 virus infected HeLa cell lines.; assay type: functional; details: Homo sapiens; how it was run: as §1

Structure (SMILES): C1CNC(C23CC4CC(CC(C4)C2)C3)C1 (centres undefined)
- MIC50 (Semliki Forest virus): > 200 µg/mL
- MIC50 (HEF [1]): 100 µg/mL (≈ 487 µM)
- MIC50 [2]: > 40 µg/mL
- MIC50 [3]: > 40 µg/mL
- MIC50 (Human alphaherpesvirus 1 [4]): > 40 µg/mL
- MIC50 (MDCK [5]): 15.8 µg/mL (≈ 76.9 µM)
- MIC50 (MDCK [6]): 250 µg/mL (≈ 1220 µM)
- MIC50 (Human betaherpesvirus 5): > 50 µg/mL
- MIC50 (Sindbis virus): > 200 µg/mL
- MIC50 (Human alphaherpesvirus 2): > 40 µg/mL
- MIC50 (Vaccinia virus): > 40 µg/mL
- MIC50 (HeLa [7]): > 200 µg/mL
- MIC50 [8]: > 200 µg/mL
- MIC50 (Human respirovirus 3): > 200 µg/mL
- MIC50 [9]: > 100 µg/mL
- MIC50 (CCRF-CEM [10]): 56 µg/mL (≈ 273 µM)
- MIC50 (Coxsackievirus B4 [11]): > 200 µg/mL
- MIC50 (Influenza B virus): 12 µg/mL (≈ 58.4 µM)
- MIC50 (HEL [12]): > 50 µg/mL
- MIC50 (Vero [13]): 400 µg/mL (≈ 1950 µM)
- MIC50 [14]: > 40 µg/mL
- MIC50 (Coxsackievirus B4 [15]): > 100 µg/mL
- MIC50 (Human alphaherpesvirus 3 [16]): > 50 µg/mL
- MIC50 [17]: 0.6 µg/mL (≈ 2.92 µM)
- MIC50 (Enterovirus C): > 100 µg/mL
- MIC50 (Human alphaherpesvirus 3 [18]): > 50 µg/mL
- MIC50 [19]: 12.4 µg/mL (≈ 60.4 µM)
- MIC50 (Human alphaherpesvirus 1 [20]): > 40 µg/mL

Structure (SMILES): CCN1CCCCC12C1CC3CC(C1)CC2C3 (centres undefined)
- MIC50 (Semliki Forest virus): > 400 µg/mL
- MIC50 (MDCK [21]): > 250 µg/mL
- MIC50 (HEF [1]): 100 µg/mL (≈ 428 µM)
- MIC50 [2]: > 200 µg/mL
- MIC50 [3]: > 200 µg/mL
- MIC50 (Human alphaherpesvirus 1 [4]): > 200 µg/mL
- MIC50 (MDCK [5]): 4.4 µg/mL (≈ 18.9 µM)
- MIC50 (Human betaherpesvirus 5): > 50 µg/mL
- MIC50 (Sindbis virus): > 400 µg/mL
- MIC50 (Human alphaherpesvirus 2): > 200 µg/mL
- MIC50 (Vaccinia virus): > 200 µg/mL
- MIC50 (HeLa [7]): > 400 µg/mL
- MIC50 [8]: > 400 µg/mL
- MIC50 (Human respirovirus 3): > 400 µg/mL
- MIC50 [9]: > 400 µg/mL
- MIC50 (CCRF-CEM [10]): > 200 µg/mL
- MIC50 (Coxsackievirus B4 [11]): > 400 µg/mL
- MIC50 (Influenza B virus): > 80 µg/mL
- MIC50 (HEL [12]): > 50 µg/mL
- MIC50 (Vero [13]): > 400 µg/mL
- MIC50 [14]: 200 µg/mL (≈ 857 µM)
- MIC50 (Coxsackievirus B4 [15]): > 400 µg/mL
- MIC50 (Human alphaherpesvirus 3 [16]): > 50 µg/mL
- MIC50 [17]: 31 µg/mL (≈ 133 µM)
- MIC50 (Enterovirus C): > 400 µg/mL
- MIC50 (Human alphaherpesvirus 3 [18]): > 50 µg/mL
- MIC50 [19]: > 65 µg/mL
- MIC50 (Human alphaherpesvirus 1 [20]): > 200 µg/mL

Structure (SMILES): CCN1CCOCC12C1CC3CC(C1)CC2C3 (centres undefined)
- MIC50 (HeLa [22]): > 400 µg/mL
- MIC50 (MDCK [23]): > 57 µg/mL
- MIC50 [2]: > 400 µg/mL
- MIC50 (CCRF-CEM [24]): > 200 µg/mL
- MIC50 (HEF [25]): > 400 µg/mL
- MIC50 (MDCK [5]): > 10 µg/mL
- MIC50 (HEL [26]): > 50 µg/mL
- MIC50 (MDCK [6]): > 250 µg/mL
- MIC50 (CCRF-CEM [27]): > 200 µg/mL
- MIC50 (HEF [28]): > 400 µg/mL
- MIC50 (Vero [29]): > 400 µg/mL
- MIC50 (Vero [30]): > 400 µg/mL
- MIC50 [9]: > 400 µg/mL
- MIC50 (Vero [31]): > 400 µg/mL
- MIC50 (HEL [32]): > 50 µg/mL
- MIC50 (Vero [33]): > 400 µg/mL
- MIC50 (CCRF-CEM [34]): 158 µg/mL (≈ 671 µM)
- MIC50 (MDCK [35]): > 80 µg/mL
- MIC50 (HEL [36]): > 50 µg/mL
- MIC50 (Vero [37]): > 400 µg/mL
- MIC50 (HEF [38]): > 400 µg/mL
- MIC50 (HeLa [39]): > 400 µg/mL
- MIC50 [17]: 10.5 µg/mL (≈ 44.6 µM)
- MIC50 (HEF [40]): > 400 µg/mL
- MIC50 (Vero [41]): > 400 µg/mL
- MIC50 (Human alphaherpesvirus 1 [20]): > 400 µg/mL
- MIC50 (HEL [42]): > 50 µg/mL
- MIC50 (HeLa [43]): > 400 µg/mL
